Reference: publication PMC4874862 (ACS chemical biology, 2016)

Tests used:
full-length HIV-1 IN = full-length HIV-1 IN (Human immunodeficiency virus type 1 group M subtype B, UniProt P12497); test: DLS analysis of IN multimerization; type: biochemical; details: 500 nM BI/D or 3 µM LEDGF/p75 added to 200 nM IN, 30 min
Outline: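 Recombinant full-length HIV-1 IN, E. coli-expressed with His or FLAG tag, at 200 nM in filtered 50 mM HEPES pH 7.4, 2 mM DTT, 2 mM MgCl2, 1 M NaCl. Test compound (500 nM) or LEDGF/p75 (3 µM) was added for 30 min. In a sequential arm, compound was added for 30 min, then LEDGF/p75 for 30 min more. DLS was recorded at 25 °C and particle size distribution calculated.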

[1] = molecular target: FLAG-LEDGF/p75 (full length) (UniProt O75475 1-530); test: AlphaScreen or HTRF
FLAG-LEDGF/p75 (full length), sequence (O75475 whole entry): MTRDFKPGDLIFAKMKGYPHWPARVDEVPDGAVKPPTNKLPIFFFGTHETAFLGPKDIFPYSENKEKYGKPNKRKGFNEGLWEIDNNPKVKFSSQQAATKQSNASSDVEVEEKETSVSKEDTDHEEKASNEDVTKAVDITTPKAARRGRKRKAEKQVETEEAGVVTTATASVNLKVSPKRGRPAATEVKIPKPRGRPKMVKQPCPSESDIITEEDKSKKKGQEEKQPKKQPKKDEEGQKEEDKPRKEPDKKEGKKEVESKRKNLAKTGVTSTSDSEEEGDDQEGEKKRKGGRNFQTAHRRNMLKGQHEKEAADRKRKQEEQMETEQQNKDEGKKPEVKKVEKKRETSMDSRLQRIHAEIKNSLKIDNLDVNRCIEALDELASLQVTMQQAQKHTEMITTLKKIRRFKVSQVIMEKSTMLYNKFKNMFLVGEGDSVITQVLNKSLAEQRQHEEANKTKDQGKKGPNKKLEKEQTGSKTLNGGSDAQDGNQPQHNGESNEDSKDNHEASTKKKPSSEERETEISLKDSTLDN

Molecule | estimated particle diameter (DLS) after addition to IN (full-length HIV-1 IN) | Kd [1] [nM]
LEDGF/p75: cellular chromatin associated protein, cofactor that binds the HIV-1 IN tetramer; recombinant, His or FLAG tagged | ~ 11 nM | 
6 × His-HIV-1 IN (wild type full-length HIV-1 integrase) (enzyme) FLDGIDKAQEEHEKYHSNWRAMASDFNLPPVVAKEIVASCDKCQLKGEAMHGQVDCSPGIWQLDCTHLEGKVILVAVHVASGYIEAEVIPAETGQETAYFLLKLAGRWPVKTVHTDNGSNFTSTTVKAACWWAGIKQEFGIPYNPQSQGVIESMNKELKKIIGQVRDQAEHLKTAVQMAVFIHNFKRKGGIGGYSAGERIVDIIATDIQTKELQKQITKIQNFRVYYRDSRDPVWKGPAKLLWKGEGAVVIQDNSDIKVVPRRKAKIIRDYGKQMAGDDCVASRQDED |  | 3.32 ± 0.31
